Results pooled from the literature.
Compare with care: the assays were run in different laboratories.
Target: MAP kinase-activated protein kinase 2 (MAPKAPK2, Homo sapiens, UniProt P49137)

Nc1ncc2c(n1)-c1c([nH]c3ccc(C#CC4CC4)cc13)CCCC2 — remaining binding (binding; competition with immobilised ligand; 1 µM): 86%
O=C(NS(=O)(=O)c1ccc(NCC2CCOCC2)c([N+](=O)[O-])c1)c1ccc(N2CCN(Cc3ccc(C(F)(F)F)cc3-c3ccc(Cl)cc3)CC2)cc1Oc1cnc2[nH]ccc2c1 — remaining binding (cell-free assay; competition with immobilised ligand; 1 µM): 81%
O=C(NCCCN1CCOCC1)c1ccc(Nc2nccc(-c3cc4ccccc4s3)n2)cc1 — remaining binding (binding; competition with immobilised ligand; 1 µM): 100%
CN(C)c1ncc(F)c(-c2cnn3ncccc23)n1 — remaining binding (binding; 1 µM): 100%
O=C(c1ccc(Nc2ncc(Cl)c(-c3cc4ccccc4s3)n2)cc1)N1CCC(N2CCCC2)CC1 — remaining binding (binding; competition with immobilised ligand; 1 µM): 100%
COCCOc1nc(-c2ccc(Cl)nc2)nc2c1CN(C(=O)c1ncn3ccccc13)CC2 — remaining binding (cell-free assay; competition with immobilised ligand; 0.1 µM): 73%
C[C@@H](c1ccc(-n2cnc3c(N)ncnc32)cc1)N1CCc2nn(C)c(Cc3ccccc3)c2C1=O — remaining binding (binding; competition with immobilised ligand; 0.1 µM): 49%
Cc1c(C(=O)O)cc(-c2ccc(C3CCNCC3)cc2)c2ccc(-c3ccc(C(F)(F)F)cc3)cc12 — remaining binding (binding; competition with immobilised ligand; 1 µM): 88%
F[C@@H]1CCN(c2nccc(-c3cnn4ncccc34)n2)C1 — remaining binding (binding; 1 µM): 93%
Cn1nc(C(F)(F)F)cc1-c1cnc(N2CCc3cc(S(=O)(=O)Nc4c(F)cc(Cl)cc4F)cc(N4CCCC4=O)c32)nc1 — remaining binding (cell-free assay; competition with immobilised ligand; 1 µM): 73%
Cc1cnn2ncc(-c3ccnc(N(C)C)n3)c2c1 — remaining binding (binding; 1 µM): 100%
COc1cnc(Nc2cccc(S(N)(=O)=O)c2)nc1N1CCN(c2ccccc2)CC1 — remaining binding (binding; competition with immobilised ligand; 1 µM): 100%
C[C@@H]1CN(c2ccc3ncc(-c4ccc5[nH]nc(C6CC6)c5c4)n3n2)C[C@H](C)O1 — remaining binding (binding; competition with immobilised ligand; 50 nM): 62%
CNCc1ccccc1-c1csc([C@@H](C)Nc2nc(C)nc3cc(OC)c(OC)cc23)c1 — remaining binding (cell-free assay; competition with immobilised ligand; 1 µM): 83%
CC(C)(C)c1ccc(-c2nc(CBr)nn2-c2cccc(O)c2)cc1 — remaining binding (cell-free assay; competition with immobilised ligand; 10 µM): 100%
N#Cc1ccccc1CSc1nnc2c(n1)[nH]c1ccccc12 — remaining binding (binding; competition with immobilised ligand; 10 µM): 82%
